Most compounds without a hit are left out; they make up all but 2.5% or so of the library.
IMP-1 inh = blocks Pseudomonas aeruginosa IMP-1 metallo-beta-lactamase | inhibition, % at 5.6 µM | actives 0.45% (n = 290,000) | purified IMP-1, nitrocefin hydrolysis, epi-absorbance fluorescence | AID 1556;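 active means inhibition above the mean plus 3 SD of all compounds in the same screening run, cut at about 4.5% in these data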
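assay system = purified recombinant IMP-1 metallo-beta-lactamase enzyme | schedule = 15 min preincubation plus 25 min reaction at 25 °C | signal = Epi-absorbance fluorescence, 480 nm excitation, 530 nm emission | read-out basis = percent inhibition from optical density relative to buffer-blank wells | controls = IMP-1 with DMSO as 0%, enzyme-free DMSO as 100%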
HTR2A ag = mouse HTR2A agonism via beta-arrestin recruitment; P35363; CHO-K1 mHTR2A beta-arrestin complementation, luminescence; percent of 30 µM serotonin response; activation, % at 7.6 µM; actives 0.66% (n = 360,000); AID 624169;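 active means activation above a run cutoff, the mean activation of all tested compounds plus 3 SD, cut at about 14% in these data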
Target sequence (P35363 whole entry, looked up): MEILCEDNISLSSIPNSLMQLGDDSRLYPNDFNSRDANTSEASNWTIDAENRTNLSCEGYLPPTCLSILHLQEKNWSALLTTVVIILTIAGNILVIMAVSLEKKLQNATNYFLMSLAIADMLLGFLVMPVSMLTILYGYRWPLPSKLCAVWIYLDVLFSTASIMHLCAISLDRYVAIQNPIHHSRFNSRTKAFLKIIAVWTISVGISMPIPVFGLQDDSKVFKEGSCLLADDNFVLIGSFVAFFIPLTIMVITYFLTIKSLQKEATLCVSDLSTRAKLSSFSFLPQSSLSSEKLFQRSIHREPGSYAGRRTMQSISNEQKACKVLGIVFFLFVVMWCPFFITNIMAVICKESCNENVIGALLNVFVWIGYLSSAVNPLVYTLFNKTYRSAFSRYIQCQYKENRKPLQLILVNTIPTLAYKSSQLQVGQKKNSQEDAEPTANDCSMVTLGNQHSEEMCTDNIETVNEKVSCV
dFosB activator = enhances mouse delta FosB homodimer DNA binding; purified delta FosB, TAMRA-CDK5 oligo fluorescence polarization; percent of positive-control signal above neutral wells; activation, % at 25 µM; actives 0.99% (n = 340,000);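 active means mean activation above about 17%, with every replicate also reaching it, limit read from the data, passing the limit was not always enough; inconclusive means only one of the two conditions met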
VIM-2 inhibitor = blocks Pseudomonas aeruginosa VIM-2 metallo-beta-lactamase | actives 0.89% (n = 290,000) | AID 1527 | inhibition, % at 5.6 µM | purified VIM-2, nitrocefin hydrolysis, epi-absorbance fluorescence;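 active means inhibition above the mean of all tested compounds plus 3 SD, cutoff set per screening run, cut at about 7.5% in these data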;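 further: red hydrolysis product quenches plate fluorescence so inhibitors raise well fluorescence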
Large screens that a line does not name were inactive; ! = not active in a repeat.

CCCCOc1ccc(S(=O)(=O)NC(=O)C2(C)CCN2C(=O)c2c(C)noc2C)cc1 (stereo not drawn)	none (no result: IMP-1 inh, dFosB activator, VIM-2 inhibitor)
O=C(Nc1ccc(Cl)cc1)c1cc(-c2cccs2)on1	IMP-1 inh 15, dFosB activator inconclusive
Cc1ccc(NC(=O)C2CC(O)CN2C(=O)OCc2ccccc2)cc1C (stereo not drawn)	none
COc1ccc(S(=O)(=O)N(CC(=O)NCC2CCCO2)C2CCCCC2)cc1OC (stereo not drawn)	none
C=CCn1c(COc2ccc(F)cc2)nnc1SC(C)C(=O)NCC1CCCO1 (stereo not drawn)	none (no result: IMP-1 inh, VIM-2 inhibitor)
Nc1c(C(=O)NCc2ccc3c(c2)OCO3)nnn1Cc1ccc(Br)cc1	dFosB activator 20.2
CN(C)CCCN(C(=O)c1ccc(Br)s1)c1nc2cc3c(cc2s1)OCCO3	dFosB activator 24 (no result: IMP-1 inh, VIM-2 inhibitor)
O=C(Nc1c(Br)cc2c(c1Br)Cc1ccccc1-2)C(Cl)Cl	none (no result: IMP-1 inh, VIM-2 inhibitor)
CCOc1ccc(/C=C/C(=O)Nc2ccc(OC)cc2[N+](=O)[O-])cc1	none
COc1ccc(NC(=O)c2c(N)no[n+]2[O-])cc1	dFosB activator 20.5
COc1ccc(-c2coc3c(C(=O)Nc4cccc(NS(C)(=O)=O)c4)cccc23)c(C)c1	none (no result: IMP-1 inh, dFosB activator, VIM-2 inhibitor)
CN(C)c1ccc(-c2ccc3c(=O)c4ccccc4n(C)c3c2)cn1	VIM-2 inhibitor 12.1
CCCn1c(=O)c2ccccc2n2c(SCC(=O)c3ccccc3)nnc12	none
Cc1nc(-c2ccccc2Cl)sc1C(=O)/C=C/N(C)C	none
CN(c1ccccc1)S(=O)(=O)c1ccc(Cl)c(C(=O)Nc2nc3ccccc3[nH]2)c1	none
COC(=O)c1sc(NC(=O)CSc2n[nH]c(N)n2)c(C(=O)OC)c1C	VIM-2 inhibitor 10
O=C(NCCc1c[nH]c2ccccc12)C(=O)Nc1cc2c3c(c1)CC(=O)N3CCC2	none (no result: IMP-1 inh, VIM-2 inhibitor)
Cc1ccc(Nc2nc(N)c3ccccc3n2)cc1Cl	dFosB activator 28.3
CN(C)CCCNc1ccc(-c2cc(Nc3cccc(Cl)c3)ncn2)cn1	dFosB activator 39 (no result: IMP-1 inh, VIM-2 inhibitor)
CCCOc1ccc(-c2nc(=S)[nH][nH]2)cc1	IMP-1 inh 35
COc1ccccc1S(=O)(=O)N(C)C[C@H]1Oc2ncc(Br)cc2C(=O)N([C@H](C)CO)C[C@H]1C	none (no result: IMP-1 inh, dFosB activator, VIM-2 inhibitor)
CC(C)c1ccc(CNC(=O)C(=O)NCCCn2ccnc2)cc1	IMP-1 inh 30.0
COc1ccccc1NC(=O)NNC(=O)CCN1CCOCC1	none
CC(=O)N(c1ccccc1)C1SC(=O)N(c2ccccc2)C1=O (stereo not drawn)	IMP-1 inh 6.5
COc1cc(/C=C2\SC(=S)N(C(C(=O)O)c3ccccc3)C2=O)cc(OC)c1OC (stereo not drawn)	none
Fc1ccc(Nc2nc(NCc3ccco3)c3ccccc3n2)cc1	dFosB activator 53
COc1cccc(C(=O)NC2CC3CCCC(C2)N3CC(=O)Nc2ccccc2)c1 (stereo not drawn)	IMP-1 inh 28
O=C(CC1(O)C(=O)N(Cc2cccc3ccccc23)c2ccccc21)c1cccnc1 (stereo not drawn)	none
COc1ccccc1C=NN=C(NN=Cc1ccccc1OC)NN=Cc1ccccc1OC	dFosB activator 44 (no result: IMP-1 inh, VIM-2 inhibitor)
COc1ccc(/C=N/NC(=O)CCSc2nc3ccccc3s2)cc1OC	none
CN(C)C1=C(Cl)C(=O)N(c2ccc(Cl)c(Cl)c2)C1=O	dFosB activator 23.9
O=C(NCc1ccco1)c1ccc2sc([C@@H]3O[C@H](CO)[C@@H](O)[C@H]3O)nc2c1	none (no result: IMP-1 inh, dFosB activator, VIM-2 inhibitor)
Cc1cnc(NC(=O)Cc2ccc(C)c(C)c2)s1	IMP-1 inh 8.7
Cc1ccc(N=Cc2cc(Cc3ccccc3Cl)cc([N+](=O)[O-])c2O)c(O)c1	IMP-1 inh 6.3
CC1CC(OC(=O)C2CCN(S(=O)(=O)c3ccc(F)cc3)CC2)C(=O)O1 (stereo not drawn)	none (no result: IMP-1 inh, VIM-2 inhibitor)
O=C(C=P(c1ccccc1)(c1ccccc1)c1ccccc1)c1ccccc1-c1ccccc1C(=O)C=P(c1ccccc1)(c1ccccc1)c1ccccc1	dFosB activator 36 (no result: IMP-1 inh, VIM-2 inhibitor)
CCc1nc2c(OCC(=O)c3ccc(Cl)cc3Cl)cccn2c1N(C)C(=O)COc1ccccc1	none (no result: IMP-1 inh, dFosB activator, VIM-2 inhibitor)
O=C(COc1ccc2c3c(c(=O)oc2c1)CCC3)N1CCN(c2ccccc2)CC1	VIM-2 inhibitor 10.6
O=C(Nc1ccc(NC(=O)c2cccs2)cc1)c1ccc2c(c1)OCO2	dFosB activator inconclusive
Nc1ccc(Cc2ccc(N)c(O)c2)cc1O	dFosB activator 44.5
COc1ccccc1-c1nc(C#N)c(N2CCN(C(=O)c3ccco3)CC2)o1	none
Cc1cc(Cl)c2oc(C(=O)N3CCN(c4ccncc4)CC3)c(C)c2c1	VIM-2 inhibitor 7.8
COC(=O)[C@]12CCCCC=C1N(Cc1ccc3c(c1)OCO3)C(=O)[C@H](CC(=O)N1CCN(C(=O)c3ccco3)CC1)C2	none (no result: IMP-1 inh, dFosB activator, VIM-2 inhibitor)
CCOC(=O)c1sc2nc[nH]c(=O)c2c1C	IMP-1 inh 5.2
COc1ccc(CCn2c(SCC(=O)Nc3cc(C)on3)nc3ccccc3c2=O)cc1OC	none
C=CC(=O)Nc1cccc(N(C)c2ccnc(Nc3ccc(N4CCN(C)CC4)cc3)n2)c1	dFosB activator 45.8 (no result: IMP-1 inh, VIM-2 inhibitor)
COc1cc(N(C)C)ccc1C=c1c2ccccc2n2c1cc(-c1ccccc1)[n+]2C	dFosB activator 234.5 (no result: IMP-1 inh, VIM-2 inhibitor)
COC(=O)C1CCN(C2CN(Cc3ccc([N+](=O)[O-])cc3)S(=O)(=O)C2)CC1 (stereo not drawn)	none (no result: IMP-1 inh, dFosB activator, VIM-2 inhibitor)
CCOc1ccccc1C(C(=O)NC1CCCC1)N(C(=O)c1csnn1)C1CC1 (stereo not drawn)	none
Cc1cc(C)n(-c2ccc(C(=O)NCC(c3ccco3)N3CCCC3)cc2)n1 (stereo not drawn)	none (no result: IMP-1 inh, VIM-2 inhibitor)
O=C(C[n+]1ccc(CCSc2ccc(F)cc2)cc1)c1ccccc1	dFosB activator 85
COc1ccc(CC(=O)Nc2ccc(C(C)=O)cc2)cc1	IMP-1 inh 8.0
COc1ccc2c(C)cc(SCC(=O)Nc3cc(C(N)=O)cc(C(N)=O)c3)nc2c1	dFosB activator 68
O=C(N/N=C/c1cccc2cccnc12)c1ccccc1O	none
COC(=O)[C@@]1(Sc2ccc(C)cc2)CC(=O)N(C(=O)/C=C/c2ccccc2)[C@@H]1c1ccccc1	none (no result: IMP-1 inh, dFosB activator, VIM-2 inhibitor)
COc1cc2nc(Nc3ccc(F)cc3)nc(N)c2cc1OC	dFosB activator 20.8
O=C1COc2ccc(C(=O)COC(=O)c3c(F)cccc3Cl)cc2N1	none (no result: IMP-1 inh, VIM-2 inhibitor)
O=C(C[n+]1ccc2ccccc2c1)c1cccc2ccccc12	none
CCCCCCCCCCOC(=O)Cn1c(COc2ccc(Cl)cc2)[n+](C)c2ccccc21	none
CCCCn1nnnc1C(c1cc2ccccc2o1)N1CCN(C(=O)OC(C)(C)C)CC1 (stereo not drawn)	none (no result: IMP-1 inh, dFosB activator, VIM-2 inhibitor)
COc1cc(/C=C2/SC(=S)N(CC(=O)O)C2=O)ccc1OCC(=O)Nc1ccc(C)c(C)c1	IMP-1 inh 7.5

Assay outcomes (PubChem)
